Results published in ChEMBL document CHEMBL3243955, “A novel synthesis and biological activity of several 5-halo-5'-amino analogues of deoxyribopyrimidine nucleosides” (J Med Chem, 1978).
Activity calls are given as the source filed them. No cut-off for these calls is given here.

How the values were obtained:
Human alphaherpesvirus 1 [1] = experiment: Antiviral activity against HSV1 CL101 infected in African green monkey Vero cells assessed as plaque forming unit at 400 uM after 40 hrs relative to control; type: functional; conditions: Human alphaherpesvirus 1, CL101, Vero
Procedure, shortened: (§1)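 After 1 h adsorption at 37 °C, the inoculum was removed and cells washed with PBS. Compound was added in serum-supplemented medium and cultures incubated 40 h at 37 °C. Virus was released by one freeze–thaw and titrated by plaque assay on Vero cells. Percent inhibition was pfu relative to drug-free cultures.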

[2] = (§2) Cytotoxicity against African green monkey Vero cells at 400 uM after 3 days by haemocytometry; type: cell-based; conditions: chlorocebus sabaeus, Vero cells; read-out: INH
Procedure, shortened: (§3)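 Uninfected Vero cells were seeded at 0.1 confluency in Dulbecco's medium with 10% fetal calf serum and incubated 1 day at 37 °C in 5% CO2. Compound was then added in growth medium. Duplicate flasks were harvested at once and then daily for 3 days by trypsin (0.125%)/EDTA (0.02%) for 15 min at 37 °C, dispersed, and stained with trypan blue. Cells were counted by haemocytometer.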

[3] = Cytotoxicity against African green monkey Vero cells at 0.1 uM after 3 days by haemocytometry; type: cell-based; conditions: chlorocebus sabaeus, read-out: INH; procedure, shortened: as §3
Vero [4] = experiment: Cytotoxicity against African green monkey Vero cells at 0.01 uM after 3 days by haemocytometry; type: cell-based; conditions: chlorocebus sabaeus, 72 h; procedure, shortened: as §3
CCRF S-180 [5] = experiment: Cytotoxicity against mouse S180 cells at 400 uM after 18 to 42 hrs relative to control; type: functional
Procedure, shortened: (§4)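 Mouse sarcoma 180 suspension cultures in Fischer's medium with 10% horse serum, 37 °C, humidified 5% CO2 (generation time ~18 h). Compound was added to exponential-phase cells at ~2 × 10⁴ cells/mL. Increase in cell number was measured after 18 and 42 h. Percent inhibition was calculated relative to drug-free control.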

CCRF S-180 [6] = experiment: Cytotoxicity against mouse S180 cells at 0.1 uM after 18 to 42 hrs relative to control; type: functional; procedure, shortened: as §4
CCRF S-180 [7] = experiment: Cytotoxicity against mouse S180 cells at 0.01 after 18 to 42 hrs relative to control; type: functional; procedure, shortened: as §4
Vero [8] = experiment: as §2; type: cell-based; conditions: chlorocebus sabaeus, vero, 72 h, 400 µM; procedure, shortened: as §3
Vero [9] = experiment: Cytotoxicity against African green monkey Vero cells at 1600 uM after 3 days by haemocytometry; type: cell-based; conditions: chlorocebus sabaeus, 72 h; procedure, shortened: as §3
CCRF S-180 [10] = experiment: Cytotoxicity against mouse S180 cells at 1600 uM after 18 to 42 hrs relative to control; type: functional, cell-based; procedure, shortened: as §4
Human alphaherpesvirus 1 [11] = experiment: Antiviral activity against HSV1 CL101 infected in African green monkey Vero cells assessed as plaque forming unit at 200 uM after 40 hrs relative to control; type: functional; conditions: Human alphaherpesvirus 1, CL101, Vero; procedure, shortened: as §1
Vero [12] = experiment: Cytotoxicity against African green monkey Vero cells at 200 uM after 3 days by haemocytometry; type: cell-based; conditions: chlorocebus sabaeus, 72 h
CCRF S-180 [13] = experiment: Cytotoxicity against mouse S180 cells at 200 uM after 18 to 42 hrs relative to control; type: functional, cell-based; procedure, shortened: as §4
Human alphaherpesvirus 1 [14] = experiment: Antiviral activity against HSV1 CL101 infected in African green monkey Vero cells assessed as plaque forming unit at 1 uM after 40 hrs relative to control; type: functional, organism-based; procedure, shortened: as §1
Vero [15] = experiment: Cytotoxicity against African green monkey Vero cells at 1 uM after 3 days by haemocytometry; type: cell-based; conditions: chlorocebus sabaeus, 72 h; procedure, shortened: as §3
CCRF S-180 [16] = experiment: Cytotoxicity against mouse S180 cells at 1 uM after 18 to 42 hrs relative to control; type: functional; procedure, shortened: as §4
Human alphaherpesvirus 1 [17] = experiment: Antiviral activity against HSV1 CL101 infected in African green monkey Vero cells assessed as plaque forming unit at 50 uM after 40 hrs relative to control; type: functional; conditions: Human alphaherpesvirus 1, CL101, Vero; procedure, shortened: as §1
Vero [18] = experiment: (§5) Cytotoxicity against African green monkey Vero cells at 50 uM after 3 days by haemocytometry; type: cell-based; conditions: chlorocebus sabaeus, vero, 72 h, 50 µM; procedure, shortened: as §3
Vero [19] = experiment: Cytotoxicity against African green monkey Vero cells at 800 uM after 3 days by haemocytometry; type: cell-based; conditions: chlorocebus sabaeus, 72 h; procedure, shortened: as §3
[20] = as §5; type: cell-based; conditions: chlorocebus sabaeus, Vero cells; read-out: INH; procedure, shortened: as §3
CCRF S-180 [21] = experiment: Cytotoxicity against mouse S180 cells at 50 uM after 18 to 42 hrs relative to control; type: functional; procedure, shortened: as §4

For O=c1[nH]c(=O)n([C@H]2C[C@H](O)[C@@H](CO)O2)cc1F [FLOXURIDINE], the inhibition at 400 µM (Human alphaherpesvirus 1 [1]) was 84.3%, the cytotoxicity at 72 h, 400 µM [2] was 100% and the cytotoxicity at 72 h, 0.1 µM [3] was 100%. The Activity (Vero [4]) was “Non-toxic”, the inhibition at 400 µM (CCRF S-180 [5]) was 100% and the inhibition at 0.1 µM (CCRF S-180 [6]) was 100%. For the same compound, the “inhibition (INH)” value (CCRF S-180 [7]) was 100%.
In the case of [N-]=[N+]=NC[C@H]1O[C@@H](n2cc(F)c(O)nc2=O)C[C@@H]1O, the inhibition at 400 µM (Human alphaherpesvirus 1 [1]) is reported as 5%, the cytotoxicity at 72 h, 400 µM [2] is reported as 100% and the inhibition at 400 µM (CCRF S-180 [5]) is reported as 100%.
With NC[C@H]1O[C@@H](n2cc(Cl)c(O)nc2=O)C[C@@H]1O the inhibition at 400 µM (Human alphaherpesvirus 1 [1]) was 74.3%, the Activity (Vero [8]) was “Non-toxic” and the inhibition (CCRF S-180 [5]) was “inactive”.
In the case of NC[C@H]1O[C@@H](n2cc(I)c(N)nc2=O)C[C@@H]1O, the inhibition at 400 µM (Human alphaherpesvirus 1 [1]) is reported as 92.8%, the Activity (Vero [8]) is reported as “Non-toxic” and the Activity (Vero [9]) is reported as “Non-toxic”. For the same compound, the inhibition (CCRF S-180 [5]) was “inactive” and the inhibition (CCRF S-180 [10]) was “inactive”.
For NC[C@H]1O[C@@H](n2cc(Br)c(O)nc2=O)C[C@@H]1O, the inhibition at 200 µM (Human alphaherpesvirus 1 [11]) was 86.2%, the Activity (Vero [12]) was “Non-toxic” and the inhibition (CCRF S-180 [13]) was “inactive”.
In the case of NC[C@H]1O[C@@H](n2cc(F)c(=O)[nH]c2=O)C[C@@H]1O, the inhibition at 400 µM (Human alphaherpesvirus 1 [1]) is reported as 85.6%, the inhibition (Human alphaherpesvirus 1 [14]) is reported as “inactive” and the cytotoxicity at 72 h, 400 µM [2] is reported as 100%. The Activity (Vero [15]) was “Non-toxic”, the inhibition at 400 µM (CCRF S-180 [5]) was 100% and the inhibition at 1 µM (CCRF S-180 [16]) was 100%.
In the case of Nc1nc(=O)n([C@H]2C[C@H](O)[C@@H](CO)O2)cc1I [IBACITABINE], the inhibition at 50 µM (Human alphaherpesvirus 1 [17]) is reported as 99.5%, the Activity (Vero [18]) is reported as “Non-toxic” and the Activity (Vero [19]) is reported as “Non-toxic”.
With O=c1[nH]c(=O)n([C@H]2C[C@H](O)[C@@H](CO)O2)cc1I [IDOXURIDINE] the inhibition at 50 µM (Human alphaherpesvirus 1 [17]) was 99.5%, the cytotoxicity at 72 h, 50 µM [20] was 100% and the inhibition at 50 µM (CCRF S-180 [21]) was 100%.
For [N-]=[N+]=NC[C@H]1O[C@@H](n2cc(I)c(N)nc2=O)C[C@@H]1O, the inhibition at 200 µM (Human alphaherpesvirus 1 [11]) was 37.5%, the Activity (Vero [12]) was “Non-toxic” and the inhibition (CCRF S-180 [13]) was “inactive”.
